Assay outcomes deposited in PubChem BioAssay by The Scripps Research Institute Molecular Screening Center.
OX1R antag-1: OX1R (HCRTR1) antagonists, primary screen, fluorescence, CHO/OX1R cells, Fluo-8 calcium, orexin A | Orexin/Hypocretin receptor type 1 (Homo sapiens), O43613 | Fluo-8 calcium fluorescence | inhibition, % at 5 µM | hit rate 0.43% among 330,000;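 active means inhibition above its plate's threshold, mean inhibition of all tested compounds on the plate plus 3 SD, cut at about 37% in these data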;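 further: 0% = orexin A challenge wells and 100% = SB-334867-A antagonist wells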
OX1R antag-2: antagonists of human orexin 1 receptor (OX1R); OX1R-expressing cells, FRET antagonist read-out; inhibition, % at 6.6 µM; hit rate 1.8% among 330,000; in the data active means inhibition mostly above about 38%, no sharp cut-off; inactive means mostly below about 40%;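 further: 0% = agonist challenge alone and 100% = reference antagonist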
GPR7 antag: GPR7 receptor antagonists, primary screen, cell-based, fluorescence, single concentration | inhibition, % at 4.4 µM | hit rate 1.1% among 290,000 | GPR7-expressing cells, fluorescence antagonist assay; in the data active means inhibition above about 16%, passing the limit was not always enough;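 further: cells stimulated with the agonist NPW; 0% = agonist with vehicle and 100% = vehicle without agonist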
Target sequence (P48145 whole entry, looked up): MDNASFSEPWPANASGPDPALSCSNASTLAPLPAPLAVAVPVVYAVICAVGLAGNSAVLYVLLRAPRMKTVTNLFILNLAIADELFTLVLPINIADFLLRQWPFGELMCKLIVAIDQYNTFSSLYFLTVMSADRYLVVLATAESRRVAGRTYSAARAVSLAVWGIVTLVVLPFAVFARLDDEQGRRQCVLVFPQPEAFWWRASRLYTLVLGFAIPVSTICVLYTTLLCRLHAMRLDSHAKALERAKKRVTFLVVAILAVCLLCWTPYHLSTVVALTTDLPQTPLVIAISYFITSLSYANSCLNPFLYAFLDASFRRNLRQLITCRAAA
GalR3 antag: GalR3 antagonists in HEK293 cells, primary screen, cell-based, fluorescence readout | AID 651719, 2012 | hit rate 0.44% among 360,000 | Galanin receptor type 3 (Homo sapiens), O60755 | HEK293 GalR3-CNG cAMP membrane potential fluorescence; galR3 body fused to GalR1 C-terminus | inhibition, % at 3 µM;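 active means inhibition above the screen-wide average plus 3 SD, cut at about 13% in these data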;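 further: forskolin and galanin both at EC90 stimulate the cells; cAMP rise reported by CNG channel membrane potential dye signal; 0% = forskolin plus galanin with DMSO and 100% = forskolin alone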
Target sequence (O60755 1-299 limits assumed): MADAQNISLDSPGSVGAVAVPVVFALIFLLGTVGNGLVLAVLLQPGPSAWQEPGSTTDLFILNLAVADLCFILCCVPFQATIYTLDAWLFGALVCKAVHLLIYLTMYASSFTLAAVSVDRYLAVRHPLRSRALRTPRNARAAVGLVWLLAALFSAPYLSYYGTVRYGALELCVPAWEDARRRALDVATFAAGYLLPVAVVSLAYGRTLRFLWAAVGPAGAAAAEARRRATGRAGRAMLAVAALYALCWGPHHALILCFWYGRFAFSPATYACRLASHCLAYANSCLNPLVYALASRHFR
CHO parental Ca: ATP-evoked calcium signal inhibitors, parental CHO, primary screen, counter-screen for OX1R antagonist project, cell-based, fluorescence, Fluo-8 calcium dye; inhibition, % at 5.6 µM; hit rate 0.63% among 330,000; AID 463079, 2010; parental CHO-K1, ATP-induced calcium, Fluo-8 fluorescence;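 active means inhibition above that plate's mean sample inhibition plus 3 SD, cut at about 26% in these data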;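 further: 0% = ATP-challenged DMSO wells and 100% = DMSO wells without ATP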
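Assay system: untransfected parental CHO cell line. Also added: ATP agonist challenge. Dosing: one dose, 5.6 µM nominal. Measured by: Fluo-8 fluorescence. Read-out: % inhibition. Benchmarks: ATP wells versus no-ATP DMSO wells. Repeats: no replicates.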
* hit, by the source's call; x = no result given. In the library only some 3.1% were active in any assay of this set; here they are far more common.

SMILES	OX1R antag-1	OX1R antag-2	GPR7 antag	GalR3 antag	CHO parental Ca
CSCCC(NS(=O)(=O)c1ccc(Cl)cc1)C(=O)OCc1c(Cl)cccc1Cl (stereo not given)	-8	66*	-15	-7	-10
N#Cc1cccc2cnccc12	-4	38	19*	-3	-8
Cc1c(N2C(=O)/C(=C\c3ccc(N(C)C)cc3)N(C)C2=S)c(=O)n(-c2ccccc2)n1C	24	64*	-2	-3	19
O=[N+]([O-])c1ccc(N2CCN(c3cccc(Cl)c3)CC2)cn1	-14	9	21*	-14	0
COCCNc1nc(Oc2ccc(CC(=O)OC)cc2)c2sc(-c3ccccc3)cc2n1	x	x	x	-5	x
O=C(Nc1ccc2c(c1)OCO2)c1cc(-c2ccc(O)cc2)on1	-13	18	-5	-7	39*
CCCOc1cccc(C2C(C(=O)c3cccs3)=C(O)C(=O)N2CCN2CCOCC2)c1 (stereo not given)	-10	-5	-1	-12	-9
COc1ccccc1N(CC(O)Cn1c(C)nc2ccccc21)S(=O)(=O)c1ccccc1 (stereo not given)	10	63*	1	-3	-18
CN(C)CCCNC(=O)OC1CC2CC1[C@H]1CCCCN1C2=O (stereo not given in full)	x	x	x	-3	x
COc1ccc(-c2nc(Cc3ccc(Cl)cc3)no2)cc1OC	-39	30	-9	-1	-33
COc1ccccc1N(CC(=O)Nc1cc(S(=O)(=O)N(C)C)ccc1C)S(=O)(=O)c1cccs1	26	34*	x	0	-16
O=C(CN1CCN(S(=O)(=O)c2ccc(Br)cc2)CC1)Nc1ccc2c(c1)OCO2	-16	4	31*	4	-5
O=C(O)CN1C(=O)C(=O)N(Cc2ccc(Cl)c(Cl)c2)C1=O	-15	-7	-6	-10	-2
O=C(CCC(=O)Nc1ccccc1)NNS(=O)(=O)c1ccccc1[N+](=O)[O-]	7	28	4	-1	2
Cc1c(N)c(C(C)(C)C)cc(C(C)(C)C)c1[N+](=O)[O-]	-30	18	-18	-3	-22
COCCn1c(SCC(=O)N2CCCC2=O)nnc1-c1ccncc1	x	x	x	-7	x
CCN(C(=O)CSc1cc(C)c2cccc(C)c2n1)C1CCS(=O)(=O)C1 (stereo not given)	-21	10	-7	-6	-9
NC(c1ccncc1)c1ccc(Cl)cc1 (stereo not given)	x	x	x	-3	x
COc1ccc(CCN2Cc3c(cccc3[N+](=O)[O-])C2=O)cc1OC	-27	38*	-13	-10	-2
C[C@@H]1CC=C[C@H]2[C@H]1C(=O)N(Cc1ccccc1)[C@H]2c1ccoc1	-20	19	x	-7	-7
COc1ccc(S(=O)(=O)N(CC(=O)N/N=C/c2cccs2)c2cc(C)cc(C)c2)cc1OC	35	50*	-5	-9	-26
CCOC(=O)C(C)Oc1cccc2c(=O)n(CC(=O)NCCc3ccccc3)ccc12 (stereo not given)	-16	26	11	-5	1
CC(=O)c1cccc(NC(=O)C2CCCN2S(=O)(=O)c2cccc3cccnc23)c1 (stereo not given)	14	67*	-10	-1	3
Cc1cc(Cl)ccc1NC(=S)NCCC(c1ccccc1)c1ccccc1	45*	52	-15	-3	37*
Cc1cccc(N(C)S(=O)(=O)c2cccc3nsnc23)c1	-23	27	-10	0	-14
SMILES	OX1R antag-1	OX1R antag-2	GPR7 antag	GalR3 antag	CHO parental Ca
Cc1ccc(-c2csc(N3CCC(NS(=O)(=O)c4ccc5c(c4)OCCO5)CC3)n2)cc1	51*	36	0	-6	55*
Cc1cccc(C)c1Nc1nnc(SCc2cc([N+](=O)[O-])cc3c2OCOC3)s1	-5	14	2	-5	-13
CCCc1nc2c(C)cc(Br)cn2c1Cc1ccc(C)cc1	x	x	x	2	x
COc1ccc(-c2ncncc2-c2csc(C)n2)c(O)c1	-10	-4	17*	2	-8
NC(=O)CC1NC(=O)c2cc([N+](=O)[O-])cc(I)c2OCCC(C(N)=O)NC(=O)[C@@H]2CCCN2C1=O (stereo not given in full)	-15	61*	-7	-2	-11
CCN(CC(=O)Nc1ccc(NC(C)=O)cc1)C(=O)c1sc2nc3n(c(=O)c2c1C)CCC3	-11	1	x	-7	-6
COc1cccc(C(=O)N2CCN(C(=O)c3ccc(-c4ccccc4)cc3)CC2)c1OC	-37	2	-1	-4	-5
COc1ccc(-n2c(C)cc(C(=O)CN3C(=O)c4ccccc4C3=O)c2C)cc1	-4	8	-2	9	-15
CCc1ccc(OCCSc2nc3ccccc3n2CCC(=O)O)cc1	4	32	-12	0	-7
COC(=O)C1=C(C)NC2=C(C(=O)CC(c3cccs3)C2)C1c1ccsc1 (stereo not given)	-21	22	22*	-1	-10
Cn1nc(OC(=O)Nc2ccc(Cl)cc2)cc1C(F)(F)F	9	20	-3	x	38*
CCc1ccc(N2CC(C(=O)N/N=C/c3cccc([N+](=O)[O-])c3)CC2=O)cc1 (stereo not given)	-15	17	-4	-4	-22
O=C(Nc1nc2ccc(F)cc2s1)C1CCN(S(=O)(=O)c2cc([N+](=O)[O-])ccc2Cl)CC1	28	33	18	8	67*
CCn1c(SCC(=O)N(C)c2ccccc2)nc2c([nH]c3ccccc32)c1=O	-32	32	-15	-4	-13
CCCCN(C(=O)c1ccc([N+](=O)[O-])s1)c1c(N)n(CCCC)c(=O)[nH]c1=O	-21	63*	x	-2	-9
Cc1cccn2c(=O)c3cc(C(=O)NCc4ccco4)c(=N)n(CCOCCO)c3nc12	-3	44*	-3	x	6
NC(=O)c1ccsc1NC(=O)COC(=O)CSc1ccc(Cl)cc1	45*	8	-3	-3	42*
O=S(=O)(Nc1ccc(-c2csc(-c3ccccc3)n2)cc1)c1ccc(F)cc1	-19	13	23	-4	-3
Cc1ccc(S(=O)(=O)Cc2cc(F)c([N+](=O)[O-])cc2[N+](=O)[O-])cc1	60*	41*	30*	x	57*
Cc1sc2ncnc(N3CCC(C(=O)NNC(=O)COc4ccc(Br)cc4)CC3)c2c1C	0	63*	x	-2	-12
CCc1ccc(N2C(=O)CC(c3ccc(F)cc3)C3=C2COC3=O)cc1 (stereo not given)	-26	19	19	x	14
Cc1nn(C)c(C(=O)Nc2ccc3c(c2)OCO3)c1[N+](=O)[O-]	x	x	-2	-1	x
O=C(COC(=O)c1cc(NS(=O)(=O)c2cccs2)ccc1O)Nc1ccccc1	-12	73*	-3	-4	-10
N#Cc1ccc(OCC(=O)OCC(=O)Nc2sccc2C(N)=O)cc1	16	6	x	-6	6
COc1ccc(N/C=C2\CCc3ccccc3C2=O)cc1	-34	39*	19	-5	3
Cc1ccccc1OCC(=O)Nc1cccc2nsnc12	-50	7	-1	-6	-20
CCn1cc(C(=O)O)c(=O)c2cc(F)c(N/N=C/c3ccccc3[N+](=O)[O-])cc21	-2	6	11	-3	-3
